A selection: hits, their analogues and other compounds. The true share with any hit is near 4.8%.
pPAFAH inh: inhibitors of human plasma PAF acetylhydrolase (pPAFAH) | inhibition, % at 3.39 µM | 1.5% of 330,000 active | recombinant pPAFAH, FP-rhodamine probe fluorescence polarization;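 active means inhibition above the mean inhibition across the screen plus 3 SD, cut at about 25% in these data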;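 further: inhibitors block binding of the rhodamine activity-based probe so polarization drops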
GRIN3A LBD mod: modulates the human NR3A ligand-binding domain | NR3A LBD differential scanning fluorimetry, Tm shift; 0% = protein alone, 100% = glycine-bound protein | Tm shift relative to glycine control, % at 25 µM | 2.5% of 340,000 active | AID 1259313;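 active means melting temperature shift of at least 10% of the positive control shift, at one fixed dose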
UCH37 inh: blocks the human deubiquitinase UCH37; Q9Y5K5; purified proteasome/UCH37, Ub-AMC cleavage fluorescence; inhibition, % (test concentration not listed); 0.33% of 330,000 active; AID 588478;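 active means mean inhibition over replicate wells above about 20%, limit read from the data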
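Reagent: Ub-AMC substrate; assay system: Proteasome-associated human UCH37 deubiquitinase; controls: no-proteasome and no-compound wells; read-out: % inhibition of Ub-AMC cleavage fluorescence; timing: 30 min preincubation with enzyme, 25 min cleavage at room temperature; signal: AMC fluorescence from Ub-AMC cleavage, excitation 355 nm, emission 460 nm; buffer or medium: Tris-HCl pH 7.4 plus ovalbumin, ATP-MgCl2, DTT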
PAFAH1B2 inh: PAFAH1B2 (human) inhibition. P68402. recombinant PAFAH1B2, FP-rhodamine activity probe, fluorescence polarization. inhibition, % at 3.39 µM. 1.2% of 340,000 active. AID 492953;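 active means inhibition above the mean of all tested compounds plus 3 SD, cut at about 24% in these data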
Target sequence (P68402 whole entry, looked up): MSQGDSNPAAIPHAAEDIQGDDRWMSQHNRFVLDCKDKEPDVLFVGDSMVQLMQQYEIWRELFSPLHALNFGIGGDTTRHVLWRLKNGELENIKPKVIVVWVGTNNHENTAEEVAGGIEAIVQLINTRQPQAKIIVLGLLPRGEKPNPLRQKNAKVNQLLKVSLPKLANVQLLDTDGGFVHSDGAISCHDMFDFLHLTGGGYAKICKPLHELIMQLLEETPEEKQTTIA
PAFAH1B3 FP inh: inhibitors of human PAFAH1B3; inhibition, % at 3.39 µM; AID 492972; recombinant PAFAH1B3, FP-rhodamine probe, fluorescence polarization; 0.28% of 340,000 active; Q15102;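 active means inhibition above the screen-wide average of all tested compounds plus 3 SD, cut at about 25% in these data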
Target sequence (Q15102 whole entry, looked up): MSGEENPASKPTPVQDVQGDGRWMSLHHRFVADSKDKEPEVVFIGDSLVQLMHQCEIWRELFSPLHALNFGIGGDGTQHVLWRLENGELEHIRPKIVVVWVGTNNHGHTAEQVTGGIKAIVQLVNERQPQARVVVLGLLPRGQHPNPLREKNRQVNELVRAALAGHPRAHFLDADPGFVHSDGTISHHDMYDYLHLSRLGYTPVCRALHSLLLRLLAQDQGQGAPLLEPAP
PAFAH2 inh: PAFAH2 (human) inhibition. Q99487. AID 492956. inhibition, % at 3.39 µM. 0.99% of 340,000 active. recombinant PAFAH2, FP-rhodamine activity probe, fluorescence polarization;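 active means inhibition above the mean over all tested compounds plus 3 SD, cut at about 30% in these data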;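 further: inhibitors block probe labeling of enzyme so polarization drops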
PAFAH2 confirm: confirmation of human PAFAH2 inhibitors. shares compounds with PAFAH2 inh. recombinant PAFAH2, FP-rhodamine activity probe, fluorescence polarization. inhibition, % at 3.39 µM. 65% of 2,300 active;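 active means mean inhibition over three repeats above a set limit taken from the earlier primary screen, cut at about 30% in these data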;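 further: inhibitor blocks binding of rhodamine activity probe so polarization falls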
A number is an active result; - = inactive; . = not tested or not shown.

SMILES | pPAFAH inh | GRIN3A LBD mod | UCH37 inh | PAFAH1B2 inh | PAFAH1B3 FP inh | PAFAH2 inh | PAFAH2 confirm
CNC(=S)NN=C(C)c1ccc(C)c(C)c1 | . | . | - | . | . | . | .
O=C(O)c1ccc(CNC(=O)c2ccccc2NC(=O)c2ccc([N+](=O)[O-])cc2)cc1 | - | - | - | - | - | 38 | 30
COc1cc(/C=C/C(=O)OCC(=O)N2CCC(C)CC2)ccc1OCC#N | - | - | - | - | - | 42 | -
CCC(=NNC(=O)c1ccc(Br)o1)c1ccc(Cl)cc1 | . | . | - | . | . | . | .
Cc1cc(C)nc(NN=CC2=C(N3CCOCC3)/C(=C/c3ccc(Cl)cc3)CC2)n1 | . | - | - | - | - | - | .
O=C(NN=Cc1cccc(O)c1)c1cc2c(ccc3ccccc32)o1 | . | . | - | . | . | . | .
O=C(NN=Cc1ccncc1)c1ccncc1 | . | . | - | . | . | . | .
NC1=NC(=O)/C(=C/c2ccc(Br)cc2)S1 | - | - | - | - | - | - | .
COC1=C/C(=C/c2c(N)n3cc(C)sc3nc2=O)C=CC1=O | - | - | - | - | - | - | .
N#Cc1ccc(NC(=O)COC(=O)c2cccnc2Cl)cc1 | - | - | - | - | - | 43 | 36
N#CCC(=O)Nc1ccc(C(=O)OCC(=O)NC2CCCCCC2)cc1 | - | - | - | - | - | 83.1 | 84.0
CC(CC(=O)Nc1ccccc1Cl)=NNC(=O)C(=O)NCCO | . | . | - | . | . | . | .
O=C(COC(=O)c1cccc2c1C(=O)c1ccccc1C2=O)NC1CCCCC1 | - | - | - | - | - | - | .
O=C(CC12CC3CC(CC(C3)C1)C2)NCC(=O)N1CCc2ccccc2C1 | - | - | - | - | - | 81 | 71
O=S(=O)(N=C(Sc1ccc(Cl)cc1)c1ccccc1)c1ccccc1 | . | . | - | . | . | . | .
CC(NC(=O)c1ccccc1)C(=O)NN=Cc1ccccc1 (centres undefined) | . | . | - | . | . | . | .
O=C(OCc1nnc(-c2ccccc2)o1)c1ccco1 | - | - | - | - | - | 45.3 | 41.9
CCOc1ccc(NC(=O)COC(=O)c2cc(C)oc2C)cc1 | - | - | - | - | - | 56.9 | 52.7
CCOc1ccccc1C(=O)OCC(=O)Nc1cc(S(=O)(=O)N2CCOCC2)ccc1C | - | - | - | - | - | 31.7 | -
CCOC(=O)C1C(=NO)CC(C)(O)C(C(=O)OCC)C1c1ccc(OC)c(OC)c1 (centres undefined) | . | . | - | . | . | . | .
Cc1cccc(N2CC34C=CC(O3)C(C(=O)O)C4C2=O)c1 (centres undefined) | - | - | - | - | - | - | .
COc1ccc(C2CC(c3ccccc3)=NN2C(=O)COC(=O)c2cc(S(=O)(=O)N3CCOCC3)ccc2Cl)cc1 (centres undefined) | - | - | - | - | - | 30.8 | -
CC1CCCCC1NC(=O)COC(=O)c1ccc2c(c1Cl)C(=O)c1ccccc1C2=O (centres undefined) | - | - | - | - | - | 53.9 | 54.9
COc1ccc(C(=O)OCC(=O)NC(C)CCc2ccccc2)c(OC)c1 (centres undefined) | - | - | - | - | - | 48.5 | -
O=C(NC1CCCCC1)C(c1ccncc1)N(Cc1ccc2c(c1)OCO2)C(=O)c1cnsn1 (centres undefined) | - | - | - | - | - | 33.3 | -
SMILES | pPAFAH inh | GRIN3A LBD mod | UCH37 inh | PAFAH1B2 inh | PAFAH1B3 FP inh | PAFAH2 inh | PAFAH2 confirm
CCc1cc(C(Cc2ccccn2)=NO)c(O)cc1O | . | . | - | . | . | . | .
CC(Cc1ccccc1)=NNC(=O)CNC(=O)COc1cccc(C)c1 | . | . | - | . | . | . | .
COc1cc(C(=O)Oc2ccccc2C=NNC(=O)c2ccc(C)cc2)cc(OC)c1OC | . | . | - | . | . | . | .
CCN(CC)c1ccc(C=NN2CCN(Cc3ccc(C)cc3C)CC2)c(O)c1 | . | . | - | . | . | . | .
Cc1ccccc1C=NNC(=O)c1ccccc1-n1cccc1 | . | . | - | . | . | . | .
O=C(NN=Cc1cc2c(cc1Br)OCO2)c1cccnc1 | . | . | - | . | . | . | .
O=C(COC(=O)c1ccccc1)Nc1ccc2[nH]c(=O)[nH]c2c1 | - | - | - | - | - | - | .
COCC(=O)n1nc(-c2ccccc2)nc1NCc1ccccc1 | . | - | - | - | - | - | .
Cc1ccc(O)c(NC(=O)Cc2ccc3ccccc3c2)c1 | - | - | - | - | - | 74 | 68
CC1=NOC(=O)/C1=C\c1ccc(-c2ccc(Cl)c(C(=O)O)c2)o1 | . | - | - | - | - | 49 | 33
COc1ccc(C(=O)c2oc3ccccc3c2NC(C)=O)cc1 | - | - | - | - | - | - | .
O=C(NN=Cc1ccc(OC(F)F)cc1)C1=COCCO1 | . | . | - | . | . | . | .
CC(NC(=O)C(=O)NN=Cc1cccc([N+](=O)[O-])c1)c1ccccc1 (centres undefined) | . | . | - | . | . | . | .
COc1ccccc1/C=C/C(=O)OCC(=O)Nc1ccc(Cl)cn1 | - | - | - | - | - | 83 | 79
